{
  "source": "ChEMBL document CHEMBL1795235",
  "about": "“Quercetin diacylglycoside analogues showing dual inhibition of DNA gyrase and topoisomerase IV as novel antibacterial agents” (J Med Chem, 2011)",
  "key": {"[1]": {"tested_on": "Mus musculus", "assay": "Toxicity in mouse at 100 mg/kg, iv administered for 4 days assessed as transient seizure like reaction measured after 10 mins of compound administration", "type": "organism-based", "set-up": "dose 100 mg/kg, route intravenous", "details": "in vivo"}, "[2]": {"tested_on": "Mus musculus", "assay": "Toxicity in mouse at 100 mg/kg, iv administered for 4 days assessed as transient seizure like reaction measured after 1 day of compound administration", "type": "organism-based", "set-up": "dose 100 mg/kg, route intravenous", "details": "in vivo, 24 h"}, "[3]": {"tested_on": "Mus musculus", "assay": "Toxicity in iv dosed mouse assessed as incidence of mortality measured 14 days post dose", "type": "organism-based", "details": "in vivo, 336 h", "summary_of_the_method": "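Male mice (n = 4), 15–30 g, given water only for 12 h beforehand. Dosed intravenously by tail vein in 50% PEG in saline at 10, 50 or 100 mg/kg/day for 4 days (total dose volume 20 mL/kg). Weight gain, mobility and mortality were observed up to 14 days.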"}, "[4]": {"tested_on": "Staphylococcus aureus", "assay": "Antibacterial activity against methicillin-susceptible Staphylococcus aureus 209P after 24 hrs by microdilution method", "type": "functional", "summary_of_the_method": "(§1)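 Broth microdilution in Mueller-Hinton broth with 0.85% NaCl, inoculum about 10^5 CFU per 100 μL. Compounds were diluted in water from 25.6 mg/mL stocks to final 2-fold series of 0.062–128 μg/mL. Plates were incubated 24 h at 35 °C. MIC was the lowest concentration at which all triplicate wells were clear, from three independent determinations.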"}, "[5]": {"tested_on": "Enterococcus", "assay": "Antibacterial activity against vancomycin resistant Enterococcus FN-1 after 24 hrs by microdilution method", "type": "functional", "details": "FN-1, 24 h", "summary_of_the_method": "as §1"}, "[6]": {"tested_on": "Enterococcus", "assay": "Antibacterial activity against vancomycin resistant Enterococcus NCTC 12201 after 24 hrs by microdilution method", "type": "functional", "details": "NCTC 12201, 24 h", "summary_of_the_method": "as §1"}, "[7]": {"tested_on": "Staphylococcus aureus", "assay": "Antibacterial activity against vancomycin-intermediate Staphylococcus aureus Mu50 after 24 hrs by microdilution method", "type": "functional", "details": "Mu50, 24 h", "summary_of_the_method": "as §1"}, "[8]": {"tested_on": "Staphylococcus aureus", "assay": "Antibacterial activity against methicillin-resistant Staphylococcus aureus OM481 after 24 hrs by microdilution method", "type": "functional", "details": "OM481, 24 h", "summary_of_the_method": "as §1"}, "[9]": {"tested_on": "Staphylococcus aureus", "assay": "Antibacterial activity against methicillin-resistant Staphylococcus aureus OM584 after 24 hrs by microdilution method", "type": "functional", "details": "OM584, 24 h", "summary_of_the_method": "as §1"}, "[10]": {"tested_on": "Staphylococcus aureus", "assay": "Antibacterial activity against methicillin-resistant Staphylococcus aureus N315 after 24 hrs by microdilution method", "type": "functional", "details": "N315, 24 h", "summary_of_the_method": "as §1"}, "[11]": {"tested_on": "Staphylococcus aureus", "assay": "Antibacterial activity against methicillin-resistant Staphylococcus aureus COL after 24 hrs by microdilution method", "type": "functional", "summary_of_the_method": "as §1"}, "[12]": {"tested_on": "Streptococcus pneumoniae", "assay": "Antibacterial activity against Streptococcus pneumoniae R6 after 24 hrs by microdilution method", "type": "functional", "details": "R6, 24 h", "summary_of_the_method": "(§2)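 Broth microdilution in Mueller-Hinton broth with 0.85% NaCl, inoculum about 10^5 CFU per 100 μL. Compounds diluted from 25.6 mg/mL stocks in water to 2-fold series, final 0.062–128 μg/mL. […] Three independent determinations.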"}, "[13]": {"tested_on": "Pseudomonas aeruginosa", "assay": "Antibacterial activity against Pseudomonas aeruginosa PAO1 after 24 hrs by microdilution method", "type": "functional", "details": "PAO1, 24 h", "summary_of_the_method": "as §2"}, "[14]": {"tested_on": "Escherichia coli", "assay": "Antibacterial activity against Escherichia coli K-12 after 24 hrs by microdilution method", "type": "functional", "details": "K-12, 24 h", "summary_of_the_method": "as §2"}, "[15]": {"assay": "Inhibition of Escherichia coli DNA gyrase assessed as inhibition of pBR322 supercoiling by densitometry", "summary_of_the_method": "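One unit of E. coli gyrase with 0.5 μg relaxed pBR322 DNA, 37 °C, 30 min. Stopped with sucrose/EDTA dye, run on 1.0% agarose in TAE. IC50 from densitometry via log-interpolation equation.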"}, "[16]": {"assay": "Inhibition of Staphylococcus aureus DNA Topoisomerase 4-mediated decatenation of kDNA after 30 mins by densitometry", "summary_of_the_method": "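Purchased S. aureus topoIV, one unit with 200 ng kDNA, 37 °C, 30 min. Products resolved on 1.0% agarose in TAE. IC50 of decatenation from densitometry by interpolation equation, at least three determinations.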"}, "[17]": {"assay": "Inhibition of Escherichia coli DNA topoisomerase 4 subunit ParC/DNA topoisomerase 4 subunit ParE-mediated decatenation of kDNA by densitometry", "summary_of_the_method": "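Purchased E. coli topoIV kit enzyme, one unit with 200 ng kDNA, 37 °C, 30 min. Buffer: 50 mM HEPES-KOH pH 7.6, 5 mM magnesium acetate, 100 mM potassium glutamate, 10 mM DTT, 1 mM ATP, 40% glycerol. Gel on 1.0% agarose in TAE. IC50 of decatenation from densitometry by interpolation equation, at least three determinations.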"}, "[18]": {"assay": "Ratio IC50 for Escherichia coli DNA topoisomerase 4 ParC/DNA topoisomerase 4 subunit ParE-mediated decatenation of kDNA to IC50 for Staphylococcus aureus DNA topoisomerase 4 subunit B-mediated decatenation of kDNA"}, "[19]": {"tested_on": "Mus musculus", "assay": "Toxicity in mouse at 10 mg/kg, iv administered for 4 days measured after 14 days", "type": "organism-based", "set-up": "dose 10 mg/kg, route intravenous", "details": "in vivo, 336 h"}, "[20]": {"tested_on": "Mus musculus", "assay": "Toxicity in mouse at 50 mg/kg, iv administered for 4 days measured after 14 days", "type": "organism-based", "set-up": "dose 50 mg/kg, route intravenous", "details": "in vivo, 336 h"}, "[21]": {"assay": "Intestinal absorption in Wistar rat at 1 mg/mL, injected into small intestine, measured after 1 hr by UV-spectrophotometric analysis", "details": "in situ, intestinal injection"}},
  "data": [
    {"compound": "O=C(CCc1ccc(F)cc1)OC[C@H]1O[C@@H](Oc2c(-c3ccc(O)c(O)c3)oc3cc(O)cc(O)c3c2=O)[C@H](OC(=O)CCc2ccc(F)cc2)[C@@H](O)[C@H]1O", "values": [
      {"measurement": "Activity", "setting": "[1]", "value": "Toxic"},
      {"measurement": "Activity", "setting": "[2]", "value": "Non-toxic"},
      {"measurement": "Activity", "setting": "[3]", "value": "Non-toxic"},
      {"measurement": "MIC", "setting": "[4]", "value": 0.13, "unit": "µg/mL"},
      {"measurement": "MIC", "setting": "[5]", "value": 0.25, "unit": "µg/mL"},
      {"measurement": "MIC", "setting": "[6]", "value": 0.25, "unit": "µg/mL"},
      {"measurement": "MIC", "setting": "[7]", "value": 0.5, "unit": "µg/mL"},
      {"measurement": "MIC", "setting": "[8]", "value": 0.13, "unit": "µg/mL"},
      {"measurement": "MIC", "setting": "[9]", "value": 0.13, "unit": "µg/mL"},
      {"measurement": "MIC", "setting": "[10]", "value": 0.13, "unit": "µg/mL"},
      {"measurement": "MIC", "setting": "[11]", "value": 0.5, "unit": "µg/mL"},
      {"measurement": "MIC", "setting": "[12]", "value": 0.13, "unit": "µg/mL"},
      {"measurement": "MIC", "setting": "[13]", "value": "> 128", "unit": "µg/mL"},
      {"measurement": "MIC", "setting": "[14]", "value": "> 128", "unit": "µg/mL"},
      {"measurement": "IC50", "setting": "[15]", "value": 780, "unit": "nM"},
      {"measurement": "IC50", "setting": "[16]", "value": 220, "unit": "nM"},
      {"measurement": "IC50", "setting": "[17]", "value": 9.16, "unit": "µM"},
      {"measurement": "Ratio IC50", "setting": "[18]", "value": 40},
      {"measurement": "Activity", "setting": "[19]", "value": "Non-toxic"},
      {"measurement": "Activity", "setting": "[20]", "value": "Non-toxic"},
      {"measurement": "Fa at 1 h", "setting": "[21]", "value": 76.6, "unit": "%"}
    ]}
  ]
}
